EP2 antag = human EP2 receptor antagonists, primary screen, TR-FRET cAMP, C6 glioma cells. C6 glioma cells expressing human EP2; cells stimulated with saturating PGE2. 260,000 tested, 0.52% active. inhibition, % at 25 µM. Prostaglandin E2 receptor EP2 subtype (Homo sapiens), P43116;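 active = percent inhibition above 40 after rounding to a whole number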;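 note: rat C6 glioma host cells with rolipram phosphodiesterase inhibitor present; the protocol text gives 20 µM as final concentration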
NPY-Y2 PAM-ag = NPY-Y2 potentiators or agonists, primary screen, cell-based. Neuropeptide Y receptor type 2 (Homo sapiens), P49146. cells expressing NPY-Y2, potentiator/agonist read-out. activation, % at 3.6 µM. 220,000 tested, 0.45% active. AID 1359, 2008; in the data active = activation above about 27%;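 note: cells stimulated with NPY near EC25 plus isoproterenol at EC100; 0% = vehicle plus submaximal agonist and 100% = vehicle plus saturating agonist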
NPY1 pot ag = NPY-Y1 receptor potentiators or agonists, primary screen, cell-based; 220,000 tested, 0.37% active; NPY-Y1 expressing cells, potentiator/agonist activation; activation, % at 3.6 µM; Neuropeptide Y receptor type 1 (Homo sapiens), P25929; in the data active = activation above about 33%, passing the limit was not always enough;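 note: cells stimulated with NPY at EC10 then isoproterenol at EC100; 0% = low agonist plus stimulus and 100% = saturating agonist plus stimulus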
Target sequence (P25929 whole entry, looked up): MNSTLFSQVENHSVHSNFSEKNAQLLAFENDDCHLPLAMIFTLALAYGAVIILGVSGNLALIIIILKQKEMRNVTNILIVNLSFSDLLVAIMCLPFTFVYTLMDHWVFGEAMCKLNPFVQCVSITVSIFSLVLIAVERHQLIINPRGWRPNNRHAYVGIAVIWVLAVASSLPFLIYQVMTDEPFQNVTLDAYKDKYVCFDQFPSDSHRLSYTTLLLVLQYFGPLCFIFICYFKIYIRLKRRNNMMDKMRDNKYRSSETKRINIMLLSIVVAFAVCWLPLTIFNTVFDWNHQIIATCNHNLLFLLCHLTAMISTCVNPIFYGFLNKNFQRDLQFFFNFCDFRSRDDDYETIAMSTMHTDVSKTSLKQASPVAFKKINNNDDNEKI
EP2 modulator = EP2 receptor modulators, cAMP readout, primary screen, cell-based, HTRF cAMP, PGE2 stimulation; AID 940, 2007; EP2-expressing cells, cAMP HTRF FRET, PGE2 co-stimulation; 260,000 tested, 0.83% active; induction, % at 25 µM; Prostaglandin E2 receptor EP2 subtype (Homo sapiens), P43116;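 active = compounds whose cAMP rise, as percent of the full-agonist control response, exceeds 60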;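 note: rat C6 glioma line stably carrying human EP2 under a CMV promoter; the protocol text gives 20 µM as final concentration; 100% = response of wells given 1 µM PGE2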
NPY-Y1 antag = NPY-Y1 receptor antagonists, primary screen, cell-based; Neuropeptide Y receptor type 1 (Homo sapiens), P25929; HEK293-CNG Y1 cells, membrane potential fluorescence; NPY at EC95, then isoproterenol; inhibition, % at 3.6 µM; 200,000 tested, 1% active;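 active = inhibition above the campaign mean inhibition of all tested compounds plus 3 SD, cut at about 20% in these data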;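 note: 0% = DMSO wells given NPY plus isoproterenol and 100% = isoproterenol alone without NPY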
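Material: HEK293 cells co-expressing NPY Y1 receptor and cyclic-nucleotide gated channel. Timing: compound incubation 1 h at room temperature, readout 45 min post-stimulation. Signal: fluorescence, membrane potential probe.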
NPY Y2 blocker = NPY-Y2 receptor antagonists, primary screen, cell-based; Neuropeptide Y receptor type 2 (Homo sapiens), P49146; NPY-Y2 expressing cells, antagonist mode; inhibition, % at 2.7 µM; 140,000 tested, 0.99% active; in the data active = inhibition above about 17%;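 note: 0% = vehicle with agonist challenge and 100% = reference antagonist with challenge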
NPY-Y1 antag ct = NPY-Y1 receptor antagonists, selectivity check, counter-screen for NPY-Y2 antagonist project, cell-based. shares compounds with NPY Y2 blocker. cell-based NPY-Y1 antagonism counterscreen. inhibition, % at 3.6 µM. 710 tested, 19% active. AID 1256, 2008; in the data active = inhibition above about 20%;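 note: cells challenged with NPY then isoproterenol with cAMP sensed through a CNG channel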
NPY-Y2 ant conf = NPY-Y2 receptor antagonists, retest of hits, confirmation, HEK293-CNG cells, membrane potential fluorescence, triplicate. inhibition, % at 2.8 µM. shares compounds with NPY Y2 blocker. 710 tested, 32% active. HEK293 NPY-Y2 CNG channel;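 active = mean inhibition of triplicate wells above the hit cutoff set in the primary screen, cut at about 17% in these data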;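 note: 0% = DMSO with NPY challenge and 100% = BIIE0246 high control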
An asterisk follows results filed as active; x = no result shown. This is a sample that favours compounds with a hit; in the whole collection about 2.8% have one here.

SMILES	EP2 antag	NPY-Y2 PAM-ag	NPY1 pot ag	EP2 modulator	NPY-Y1 antag	NPY Y2 blocker	others
Clc1cccc(C2NCc3ccccc3-n3cccc32)c1 (stereo unspecified)	4	-51	-13	69*	x	x
CCCCCn1c(N)c(C(=O)NCc2cccs2)c2nc3ccccc3nc21	4	-18	-9	59	8	4
CC(C)OP(=O)(OC(C)C)C(O)c1ccccc1F (stereo unspecified)	50*	-6	13	2	-3	2
N#CC(C#N)=NNc1ccc(-n2ccc(C(F)(F)F)n2)cc1	9	68*	55*	-61	x	x
O=c1c2ccccc2nc(SCC2CCCCO2)n1-c1ccccc1 (stereo unspecified)	7	2	-11	64*	6	5
CNc1ccccc1C(=O)O	8	x	x	12	x	x
CCC(=O)c1cn(Cc2ccccc2F)c2ccccc12	7	x	x	50	x	x
CCCC[N+]12CCC(CC1)C(=C(c1ccccc1)c1ccccc1)C2	7	-9	-8	5	18	23*	NPY-Y1 antag ct=12;NPY-Y2 ant conf=11
NCC(=O)c1ccccc1	10	x	x	26	x	x
CCCCOc1nc2ccccc2c(=O)n1-c1ccccc1	2	-2	-14	23	6	17*	NPY-Y1 antag ct=5;NPY-Y2 ant conf=18*
C[C@@H]1O[C@@H](O[C@H]2C[C@@H](O)[C@]3(CO)[C@H]4[C@H](O)C[C@]5(C)[C@@H](C6COC(=O)C6)CC[C@]5(O)[C@@H]4CC[C@]3(O)C2)[C@H](O)[C@H](O)[C@H]1O (stereo partly specified)	12	-35	-93	14	46*	24*
OC(COCc1ccc(Cl)cc1)CN1CC=C(c2ccccc2)CC1 (stereo unspecified)	10	-9	-19	-8	9	19*	NPY-Y1 antag ct=8;NPY-Y2 ant conf=11
CC(=O)OC1CC[C@@]2(C)C(CCC3C2CC[C@]2(C)C(C4=CC(=O)OC4)C(OC(C)=O)CC32O)C1 (stereo partly specified)	10	x	x	-4	x	x
O=C(COC(=O)c1ccc(O)cc1)Nc1ccc(Cl)cc1C(=O)c1ccccc1	7	-7	-44	26	17	19*	NPY-Y1 antag ct=12;NPY-Y2 ant conf=9
Clc1cc(I)cc(Cl)c1NC1=NCCN1	17	x	x	7	x	x
O=[N+]([O-])c1cc(S(=O)(=O)c2ccc(O)c([N+](=O)[O-])c2)ccc1O	9	-8	-5	20	7	3
C[C@]12CC[C@H](O)C[C@@H]1CC[C@H]1[C@H]2CC[C@@]2(C)[C@H](C3=CC(=O)OC3)[C@H](O)C[C@]12O	43*	x	x	4	x	x
O=C(Nc1ccc([As](=O)(O)O)cc1)Nc1cccc(Cl)c1Cl	58*	x	x	2	x	x
Nc1cc[c]([Hg])cc1.Nc1nc2c(ncn2[C@H]2O[C@H](CO)[C@@H](O)[C@@H]2O)c(=[SH+])[nH]1	104*	x	x	-43	x	x
CN(C)c1ncc(CN2C3CCC2CC(O)(c2ccccc2F)C3)cn1 (stereo unspecified)	8	x	x	-10	x	x
C1=CC2CCC(C1)N2CCN1C2C=CCC1CC2	6	x	x	0	x	x
CC(=O)O/C(=C1\C[C@@H]2[C@H]3CC=C4C[C@@H](OC(C)=O)CC[C@]4(C)[C@@H]3CC[C@@]2(C)C1=O)C(F)(F)F	47*	x	x	39	x	x
CCN(CCN(C)C)C(=O)Cc1c(C)[nH]c2ccc(Cl)cc12	2	x	x	-51	x	x
COc1ccc2c(c1)C(=O)CC1(CCNCC1)O2	5	x	x	-49	x	x
CC1CC[C@]2(NC1)O[C@H]1CC3C4CC[C@H]5C[C@@H](O)CC[C@]5(C)C4CC[C@]3(C)[C@H]1[C@@H]2C (stereo partly specified)	17	x	x	12	x	x
SMILES	EP2 antag	NPY-Y2 PAM-ag	NPY1 pot ag	EP2 modulator	NPY-Y1 antag	NPY Y2 blocker	others
CCN(CC)S(=O)(=O)c1ccc(NN=C(C#N)C#N)cc1	8	15	25	1	1	2
O.O.[NH-]C1(C(=O)O)CCCC1.[NH-]C1(C(=O)O)CCCC1.[Ni+2]	47*	x	x	26	x	x
CCN1CCN(C(=O)COc2ccc(Cl)cc2Cl)CC1	4	x	x	-51	x	x
O=[N+]([O-])c1ccc(N2CCNCC2)c2ncccc12	x	47*	74*	-3	-8	0
C=CCOc1c(CN2C3CCC2CC(O)(c2nccn2C)C3)cccc1OC (stereo unspecified)	7	x	x	-19	x	x
Cc1ccc(NC(=[OH+])c2cc3ccccc3cc2O)c(C)c1.Cc1ccc(NC(=[OH+])c2cc3ccccc3cc2O)c(C)c1.[Ni]	43*	x	x	-6	x	x
COc1ccccc1CN(CCN(C)C)C(=O)Cc1nc2ccc(C)cc2[nH]1	5	x	x	-31	x	x
CN(C)c1ccc(/C=C/c2cc[n+](C)c3ccccc23)cc1	56*	2	13	-87	1	x
CN(C)c1ccc(/C=C/C=C/c2sc3ccccc3[n+]2C)cc1	46*	-4	-4	-77	x	x
O=C(O)CN1CCN(CC(=O)O)CC(=O)[O][Hg][O]C(=O)C1	103*	x	x	-25	x	x
O=C(CN1C2CCC1CC(O)(c1ccccn1)C2)NC1CC1 (stereo unspecified)	x	x	x	-18	x	x
C[CH2][Hg][S]c1ccccc1C(=O)O	115*	x	x	-38	x	x
O=C1CN=C(c2ccc(Br)cc2)c2c(sc3c2CCCC3)N1CCN1CCOCC1	10	x	x	31	x	x
O=C(O)C[C@H]1OCC=C2CN3CC[C@]45C6=CC(=O)C(=O)C([N+](=O)[O-])=C6N[C@H]4[C@H]1[C@H]2C[C@H]35	41*	x	x	-9	x	x
c1ccc(CCNCc2ccccc2)cc1	5	-1	-1	22	5	0
CNCCc1ccc(O)c(O)c1	13	x	x	71*	x	x
C[C@@H]1O[C@H](O[C@H]2C[C@@H](O)[C@]3(CO)[C@@H]4[C@@H](O)C[C@]5(C)[C@@H](C6=CC(=O)OC6)CC[C@@]5(O)[C@H]4CC[C@@]3(O)C2)[C@@H](O)[C@H](O)[C@H]1O	42*	x	x	14	x	x
CC1(C)CCC(C)(C)c2c1ccc(O)c2Cc1c(O)ccc2c1C(C)(C)CCC2(C)C	45*	x	x	23	x	x
CCN(CC)C(=O)CN1CC=C(c2ccc(C)o2)CC1	x	x	x	-11	x	x
C/C(N[O-])=C(\C)[N+]([O-])=[Rh][Cl].CC(=N\[O-])/C(C)=N/[O-].c1ccc([PH+](c2ccccc2)c2ccccc2)cc1	41*	x	x	26	x	x
C=Cn1cc(CN2C3CCC2CC(O)(c2nccn2C)C3)c(C)n1 (stereo unspecified)	5	x	x	-7	x	x
